Data: ChEMBL document CHEMBL3872265, “Structure-activity relationship of the inhibitory effects of flavonoids on nitric oxide production in RAW264.7 cells” (Bioorg Med Chem, 2017)

How the values were obtained:
RAW264.7 [1] = test: Inhibition of LPS-stimulated nitric oxide production in mouse RAW264.7 cells by Greiss method; type: functional, cell-based
Method in brief: (§1)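 This variant stimulated RAW264.7 murine macrophages with LPS alone, without IFN-γ, in the presence of test compound. Released nitrite was measured by the Griess method to quantify NO production. Cell viability was assessed with AlamarBlue reagent.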

RAW264.7 [2] = test: Inhibition of LPS/INF-gamma-stimulated nitric oxide production in mouse RAW264.7 cells by Greiss method; type: functional, cell-based
Method in brief: (§2)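 RAW264.7 murine macrophages were co-stimulated with LPS (100 ng/mL) plus IFN-γ (0.33 ng/mL) in the presence of test compound. Nitrite released into the medium was quantified by the Griess method as a measure of NO. Cell viability was read in parallel with AlamarBlue reagent.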

[3] = Cytotoxicity against LPS-stimulated mouse RAW264.7 cells assessed as cell viability at 100 uM by alamar blue assay relative to control; type: toxicity; conditions: LPS-stimulated RAW264.7 cells, read-out: Activity; method in brief: as §1
Peritoneal macrophage = test: Inhibition of LPS-stimulated nitric oxide production in ddy mouse peritoneal macrophages measured after 20 hrs by Greiss method; type: functional
RAW264.7 [4] = test: Inhibition of LPS/INF-gamma-stimulated nitric oxide production in mouse RAW264.7 cells measured after 16 hrs; type: functional, cell-based; conditions: RAW264.7, 16 h; method in brief: as §2
[5] = Cytotoxicity against LPS/INF-gamma-stimulated mouse RAW264.7 cells assessed as cell viability at 100 uM by alamar blue assay relative to control; type: toxicity; conditions: LPS/INF-gamma-stimulated RAW264.7 cells, read-out: Activity; method in brief: as §2

With `O=c1c(O)c(-c2ccc(O)cc2)oc2cc(O)cc(O)c12` [KAEMPFEROL] as the compound, how does the IC50 (RAW264.7 [1]) read?
Its IC50 is 13.4 µM.

What about the IC50 (RAW264.7 [2]) of the same compound?
The IC50 was 17 µM.

And the viability at 100 µM [3]?
The viability at 100 µM was 141%.

What about the IC50 (Peritoneal macrophage) of the same compound?
Its IC50 is 29 µM.

And the IC50 (RAW264.7 [4])?
The IC50 was 15 µM.

And the viability at 100 µM [5]?
The viability at 100 µM was 138%.

With `COc1c(O)cc(-c2oc3cc(O)ccc3c(=O)c2O)cc1O` as the compound, how does the IC50 (RAW264.7 [4]) read?
Its IC50 is 14 µM.

Which IC50 (Peritoneal macrophage) does the source give for `O=c1cc(-c2ccc(O)cc2)oc2cc(O)ccc12` here?
The IC50 was 14 µM.

With `COc1cc(-c2cc(=O)c3c(O)cc(O)cc3o2)cc(OC)c1O` [TRICIN] as the compound, how does the IC50 (RAW264.7 [4]) read?
The IC50 was 8 µM.

With `COc1cc(-c2cc(=O)c3c(O)cc(O)cc3o2)cc(O)c1OC` as the compound, how does the IC50 (RAW264.7 [1]) read?
The IC50 was 6.9 µM.

What about the IC50 (RAW264.7 [2]) of the same compound?
The IC50 was 18.2 µM.

What about the viability at 100 µM [3] of the same compound?
Its viability at 100 µM is 106%.

And the viability at 100 µM [5]?
The viability at 100 µM was 96%.

For `COc1ccc(-c2cc(=O)c3c(O)cc(O)cc3o2)cc1O` [DIOSMETIN], which IC50 (RAW264.7 [1]) is on record?
Its IC50 is 16.7 µM.

What about the IC50 (RAW264.7 [2]) of the same compound?
Its IC50 is 32.2 µM.

What about the IC50 (Peritoneal macrophage) of the same compound?
Its IC50 is 8.9 µM.

Which IC50 (Peritoneal macrophage) does the source give for `O=c1c(O)c(-c2ccc(O)c(O)c2)oc2cc(O)cc(O)c12` [QUERCETIN] here?
Its IC50 is 36 µM.

With `O=C1C[C@@H](c2cc(O)cc(O)c2)Oc2cc(O)cc(O)c21` as the compound, how does the IC50 (RAW264.7 [4]) read?
The IC50 was 12 µM.

With `O=C1C[C@@H](c2ccc(O)cc2)Oc2cc(O)ccc21` [LIQUIRTIGENIN] as the compound, how does the IC50 (Peritoneal macrophage) read?
The IC50 was 85 µM.

With `O=c1c(O)c(-c2cc(O)c(O)c(O)c2)oc2cc(O)cc(O)c12` [MYRICETIN] as the compound, how does the IC50 (Peritoneal macrophage) read?
Its IC50 is 99 µM.

Which IC50 (RAW264.7 [4]) does the source give for `O=c1c(O)c(-c2cc(O)c(O)c(O)c2)oc2cc(O)ccc12` [ROBINETIN] here?
Its IC50 is 42 µM.

With `COc1ccc(-c2oc3cc(O)cc(O)c3c(=O)c2O)cc1O` [TAMARIXETIN] as the compound, how does the IC50 (Peritoneal macrophage) read?
Its IC50 is 25 µM.

With `COc1c(O)cc(-c2cc(=O)c3c(O)cc(O)cc3o2)cc1O` as the compound, how does the IC50 (RAW264.7 [1]) read?
Its IC50 is 37 µM.

What about the IC50 (RAW264.7 [2]) of the same compound?
Its IC50 is 59.3 µM.

What about the viability at 100 µM [3] of the same compound?
The viability at 100 µM was 112%.

And the viability at 100 µM [5]?
Its viability at 100 µM is 119%.

Which IC50 (RAW264.7 [4]) does the source give for `COc1c(O)cc([C@H]2Oc3cc(O)ccc3C(=O)[C@@H]2O)cc1O` here?
The IC50 was over 100 µM.

For `O=c1cc(-c2ccc(O)cc2)oc2cc(O)cc(O)c12` [APIGENIN], which IC50 (Peritoneal macrophage) is on record?
The IC50 was 7.7 µM.

And the IC50 (RAW264.7 [4])?
Its IC50 is 14 µM.

For `O=c1cc(-c2ccc(O)c(O)c2)oc2cc(O)cc(O)c12` [LUTEOLIN], which IC50 (Peritoneal macrophage) is on record?
Its IC50 is 20 µM.

Which IC50 (RAW264.7 [4]) does the source give for `COc1cc(-c2oc3cc(O)ccc3c(=O)c2O)cc(OC)c1O` here?
The IC50 was 63 µM.

Which IC50 (Peritoneal macrophage) does the source give for `O=c1cc(-c2ccc(O)c(O)c2)oc2cc(O)ccc12` here?
The IC50 was 26 µM.

For `O=C1C[C@@H](c2ccc(O)c(O)c2)Oc2cc(O)cc(O)c21` [ERIODICTYOL], which IC50 (Peritoneal macrophage) is on record?
The IC50 was over 100 µM.

For `O=C1c2ccc(O)cc2O[C@H](c2cc(O)c(O)c(O)c2)[C@H]1O`, which IC50 (RAW264.7 [4]) is on record?
The IC50 was over 100 µM.

For `COc1c(O)cc(-c2oc3cc(O)cc(O)c3c(=O)c2O)cc1O` [MEARNSETIN], which IC50 (Peritoneal macrophage) is on record?
The IC50 was 84 µM.

Which IC50 (RAW264.7 [4]) does the source give for `COc1cc([C@H]2Oc3cc(O)ccc3C(=O)[C@@H]2O)cc(OC)c1O` here?
The IC50 was over 100 µM.

Which IC50 (RAW264.7 [4]) does the source give for `O=C1c2c(O)cc(O)cc2O[C@H](c2ccc(O)cc2)[C@H]1O` [DIHYDROKAEMPFEROL] here?
Its IC50 is over 100 µM.

For `COc1ccc(-c2cc(=O)c3c(O)cc(O)cc3o2)cc1` [ACACETIN], which IC50 (RAW264.7 [1]) is on record?
The IC50 was 27.7 µM.

And the IC50 (RAW264.7 [2])?
The IC50 was 53.7 µM.

What about the viability at 100 µM [3] of the same compound?
The viability at 100 µM was 99%.

And the viability at 100 µM [5]?
Its viability at 100 µM is 115%.

Which IC50 (RAW264.7 [4]) does the source give for `O=C1C[C@@H](c2ccc(O)cc2)Oc2cc(O)cc(O)c21` [NARINGENIN] here?
Its IC50 is 60 µM.

For `COc1ccc(-c2cc(=O)c3c(O)cc(O)cc3o2)cc1OC`, which IC50 (RAW264.7 [1]) is on record?
The IC50 was 5 µM.

What about the IC50 (RAW264.7 [2]) of the same compound?
The IC50 was 17 µM.

And the viability at 100 µM [3]?
Its viability at 100 µM is 112%.

What about the viability at 100 µM [5] of the same compound?
The viability at 100 µM was 109%.

With `O=C1C[C@@H](c2cc(O)c(O)c(O)c2)Oc2cc(O)ccc21` as the compound, how does the IC50 (RAW264.7 [4]) read?
Its IC50 is over 100 µM.
